In ChEMBL document CHEMBL4229449, “Synthesis and antimicrobial studies of hydrazone derivatives of 4-[3-(2,4-difluorophenyl)-4-formyl-1H-pyrazol-1-yl]benzoic acid and 4-[3-(3,4-difluorophenyl)-4-formyl-1H-pyrazol-1-yl]benzoic acid” (Bioorg Med Chem Lett, 2018):
Values after ≈ are worked out from the molar mass of the structure shown. Active and inactive are the calls of the source. The calls are words filed in the database; no cut-off is given here.

Assays:
Staphylococcus aureus [1] = experiment: Antimicrobial activity against Staphylococcus aureus by broth microdilution method; type: functional
Staphylococcus aureus [2] = experiment: Antimicrobial activity against methicillin-resistant Staphylococcus aureus by broth microdilution method; type: functional
Bacillus subtilis = experiment: Antimicrobial activity against Bacillus subtilis by broth microdilution method; type: functional
Acinetobacter baumannii = experiment: Antimicrobial activity against Acinetobacter baumannii by broth microdilution method; type: functional
Pseudomonas aeruginosa = experiment: Antimicrobial activity against Pseudomonas aeruginosa by broth microdilution method; type: functional, organism-based
Klebsiella aerogenes = experiment: Antimicrobial activity against Enterobacter aerogenes by broth microdilution method; type: functional, organism-based
[3] = system: Panel NCI-60 (60 carcinoma cell lines); experiment: Cytotoxicity against human NCI60 cells assessed as reduction in cell viability at 10 uM after 24 hrs by resazurin dye based method
HEK293 [4] = experiment: Cytotoxicity against human HEK293 cells assessed as reduction in cell viability at 25 to 50 ug/ml after 24 hrs by resazurin dye based method; details: hek293, 24 h
Method in brief: (§1)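 HEK-293 human embryonic kidney cells were exposed to test compounds at 25 and 50 μg/mL and incubated for 24 h. Growth inhibition was read by resazurin assay and expressed as percent cell viability.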

HEK293 [5] = experiment: Cytotoxicity against human HEK293 cells assessed as reduction in cell viability at 50 ug/ml after 24 hrs by resazurin dye based method; details: hek293, 24 h; method in brief: as §1
Staphylococcus aureus [6] = experiment: Growth inhibition of methicillin-resistant Staphylococcus aureus LAC after 20 to 24 hrs by resazurin dye based method; type: functional
Staphylococcus aureus [7] = experiment: Growth inhibition of methicillin-sensitive Staphylococcus aureus UAMS-1 after 20 to 24 hrs by resazurin dye based method; type: functional

Compound	MIC (Staphylococcus aureus [1])	MIC (Staphylococcus aureus [2])	MIC (Bacillus subtilis)	MIC (Acinetobacter baumannii)	MIC (Pseudomonas aeruginosa)	MIC (Klebsiella aerogenes)	Activity [3]	Activity (HEK293 [4])	Activity (HEK293 [5]) [%]	MIC (Staphylococcus aureus [6]) [µg/mL]	MIC (Staphylococcus aureus [7]) [µg/mL]
O=C(O)c1ccc(-n2cc(/C=N/Nc3c(F)c(F)cc(F)c3F)c(-c3ccc(F)cc3F)n2)cc1	inactive	inactive	inactive	inactive	inactive	inactive	–	–	–	–	–
O=C(O)c1ccc(-n2cc(/C=N/Nc3c(F)c(F)c(F)c(F)c3F)c(-c3ccc(F)cc3F)n2)cc1	inactive	inactive	inactive	inactive	inactive	inactive	–	–	–	–	–
O=C(O)c1ccc(-n2cc(/C=N/Nc3cc(F)ccc3F)c(-c3ccc(F)c(F)c3)n2)cc1	inactive	inactive	3.12 µg/mL (≈ 6.88 µM)	6.25 µg/mL (≈ 13.8 µM)	inactive	inactive	Non-Toxic	Non-Toxic	69	–	–
O=C(O)c1ccc(-n2cc(/C=N/Nc3c(F)c(F)cc(F)c3F)c(-c3ccc(F)c(F)c3)n2)cc1	12.5 µg/mL (≈ 25.5 µM)	12.5 µg/mL (≈ 25.5 µM)	6.25 µg/mL (≈ 12.7 µM)	inactive	inactive	inactive	–	–	–	–	–
COLISTIN	–	–	–	12.5 µg/mL	0.78 µg/mL	0.39 µg/mL	–	–	–	–	–
CN1CCN(/N=C/c2cn(-c3ccc(C(=O)O)cc3)nc2-c2ccc(F)c(F)c2)CC1	inactive	inactive	inactive	inactive	inactive	inactive	–	–	–	–	–
O=C(O)c1ccc(-n2cc(/C=N/Nc3cc(F)ccc3F)c(-c3ccc(F)cc3F)n2)cc1	12.5 µg/mL (≈ 27.5 µM)	12.5 µg/mL (≈ 27.5 µM)	3.12 µg/mL (≈ 6.87 µM)	12.5 µg/mL (≈ 27.5 µM)	inactive	inactive	–	–	–	–	–
O=C(O)c1ccc(-n2cc(/C=N/N3CCCCC3)c(-c3ccc(F)cc3F)n2)cc1	inactive	inactive	inactive	inactive	inactive	inactive	–	–	–	–	–
CN[C@H](CC(C)C)C(=O)N[C@H]1C(=O)N[C@@H](CC(N)=O)C(=O)N[C@H]2C(=O)N[C@H]3C(=O)N[C@H](C(=O)N[C@H](C(=O)O)c4cc(O)cc(O)c4-c4cc3ccc4O)[C@H](O)c3ccc(c(Cl)c3)Oc3cc2cc(c3O[C@@H]2O[C@H](CO)[C@@H](O)[C@H](O)[C@H]2O[C@H]2C[C@](C)(N)[C@H](O)[C@H](C)O2)Oc2ccc(cc2Cl)[C@H]1O [VANCOMYCIN]	6.25 µg/mL (≈ 4.31 µM)	12.5 µg/mL (≈ 8.63 µM)	–	–	–	–	–	–	–	–	–
O=C(O)c1ccc(-n2cc(/C=N/Nc3ccc([N+](=O)[O-])cc3)c(-c3ccc(F)c(F)c3)n2)cc1	inactive	inactive	inactive	inactive	inactive	inactive	–	–	–	–	–
O=C(O)c1ccc(-n2cc(/C=N/Nc3ccccc3F)c(-c3ccc(F)c(F)c3)n2)cc1	12.5 µg/mL (≈ 28.6 µM)	12.5 µg/mL (≈ 28.6 µM)	12.5 µg/mL (≈ 28.6 µM)	6.25 µg/mL (≈ 14.3 µM)	inactive	inactive	Non-Toxic	Non-Toxic	> 80	–	–
CN1CCN(/N=C/c2cn(-c3ccc(C(=O)O)cc3)nc2-c2ccc(F)cc2F)CC1	inactive	inactive	inactive	inactive	inactive	inactive	–	–	–	–	–
O=C(O)c1ccc(-n2cc(/C=N/Nc3cccc(F)c3)c(-c3ccc(F)c(F)c3)n2)cc1	12.5 µg/mL (≈ 28.6 µM)	12.5 µg/mL (≈ 28.6 µM)	12.5 µg/mL (≈ 28.6 µM)	6.25 µg/mL (≈ 14.3 µM)	inactive	inactive	Non-Toxic	Non-Toxic	> 80	–	–
O=C(O)c1ccc(-n2cc(/C=N/Nc3ccc(F)cc3)c(-c3ccc(F)c(F)c3)n2)cc1	25 µg/mL (≈ 57.3 µM)	25 µg/mL (≈ 57.3 µM)	25 µg/mL (≈ 57.3 µM)	6.25 µg/mL (≈ 14.3 µM)	inactive	inactive	Non-Toxic	Non-Toxic	> 80	–	–
O=C(O)c1ccc(-n2cc(/C=N/Nc3cccc(C(=O)O)c3)c(-c3ccc(F)cc3F)n2)cc1	inactive	inactive	inactive	inactive	inactive	inactive	–	–	–	–	–
O=C(O)c1ccc(-n2cc(/C=N/Nc3ccc(C(F)(F)F)cc3)c(-c3ccc(F)c(F)c3)n2)cc1	0.78 µg/mL (≈ 1.6 µM)	0.78 µg/mL (≈ 1.6 µM)	0.78 µg/mL (≈ 1.6 µM)	3.12 µg/mL (≈ 6.41 µM)	inactive	inactive	Non-Toxic	Non-Toxic	> 80	3.12 (≈ 6.41 µM)	6.25 (≈ 12.8 µM)
O=C(O)c1cn(C2CC2)c2cc(N3CCNCC3)c(F)cc2c1=O [CIPROFLOXACIN]	–	–	1.56 µg/mL (≈ 4.71 µM)	–	–	–	–	–	–	–	–
O=C(O)c1ccc(-n2cc(/C=N/Nc3ccc([N+](=O)[O-])cc3)c(-c3ccc(F)cc3F)n2)cc1	inactive	inactive	inactive	inactive	inactive	inactive	–	–	–	–	–
O=C(O)c1ccc(-n2cc(/C=N/Nc3ccc(Br)cc3)c(-c3ccc(F)cc3F)n2)cc1	12.5 µg/mL (≈ 25.1 µM)	12.5 µg/mL (≈ 25.1 µM)	12.5 µg/mL (≈ 25.1 µM)	1.56 µg/mL (≈ 3.14 µM)	inactive	inactive	Non-Toxic	Non-Toxic	> 80	25 (≈ 50.3 µM)	25 (≈ 50.3 µM)
O=C(O)c1ccc(-n2cc(/C=N/Nc3ccc(Cl)cc3Cl)c(-c3ccc(F)cc3F)n2)cc1	3.12 µg/mL (≈ 6.41 µM)	0.78 µg/mL (≈ 1.6 µM)	0.78 µg/mL (≈ 1.6 µM)	12.5 µg/mL (≈ 25.7 µM)	inactive	inactive	Non-Toxic	Non-Toxic	> 80	12.5 (≈ 25.7 µM)	25 (≈ 51.3 µM)
O=C(O)c1ccc(-n2cc(/C=N/Nc3ccc(F)cc3)c(-c3ccc(F)cc3F)n2)cc1	25 µg/mL (≈ 57.3 µM)	25 µg/mL (≈ 57.3 µM)	6.25 µg/mL (≈ 14.3 µM)	6.25 µg/mL (≈ 14.3 µM)	inactive	inactive	–	–	–	–	–
O=C(O)c1ccc(-n2cc(/C=N/Nc3ccc(Cl)cc3)c(-c3ccc(F)c(F)c3)n2)cc1	6.25 µg/mL (≈ 13.8 µM)	6.25 µg/mL (≈ 13.8 µM)	6.25 µg/mL (≈ 13.8 µM)	1.56 µg/mL (≈ 3.44 µM)	inactive	inactive	Non-Toxic	Non-Toxic	> 80	–	–
O=C(O)c1ccc(-n2cc(/C=N/Nc3ccccc3)c(-c3ccc(F)cc3F)n2)cc1	25 µg/mL (≈ 59.8 µM)	25 µg/mL (≈ 59.8 µM)	25 µg/mL (≈ 59.8 µM)	25 µg/mL (≈ 59.8 µM)	inactive	inactive	Non-Toxic	Non-Toxic	> 80	–	–
O=C(O)c1ccc(-n2cc(/C=N/Nc3ccccc3)c(-c3ccc(F)c(F)c3)n2)cc1	25 µg/mL (≈ 59.8 µM)	25 µg/mL (≈ 59.8 µM)	25 µg/mL (≈ 59.8 µM)	6.25 µg/mL (≈ 14.9 µM)	inactive	inactive	Non-Toxic	Non-Toxic	> 80	–	–
O=C(O)c1ccc(N/N=C/c2cn(-c3ccc(C(=O)O)cc3)nc2-c2ccc(F)cc2F)cc1	inactive	inactive	inactive	inactive	inactive	inactive	–	–	–	–	–
O=C(O)c1ccc(N/N=C/c2cn(-c3ccc(C(=O)O)cc3)nc2-c2ccc(F)c(F)c2)cc1	inactive	inactive	inactive	inactive	inactive	inactive	–	–	–	–	–
O=C(O)c1ccc(-n2cc(/C=N/Nc3ccccc3F)c(-c3ccc(F)cc3F)n2)cc1	25 µg/mL (≈ 57.3 µM)	25 µg/mL (≈ 57.3 µM)	12.5 µg/mL (≈ 28.6 µM)	12.5 µg/mL (≈ 28.6 µM)	inactive	inactive	Non-Toxic	Non-Toxic	> 80	–	–
O=C(O)c1ccc(-n2cc(/C=N/Nc3ccc(Cl)cc3Cl)c(-c3ccc(F)c(F)c3)n2)cc1	1.56 µg/mL (≈ 3.2 µM)	1.56 µg/mL (≈ 3.2 µM)	0.78 µg/mL (≈ 1.6 µM)	3.12 µg/mL (≈ 6.41 µM)	inactive	inactive	–	–	–	6.25 (≈ 12.8 µM)	6.25 (≈ 12.8 µM)
O=C(O)c1ccc(-n2cc(/C=N/Nc3ccc(Br)cc3)c(-c3ccc(F)c(F)c3)n2)cc1	3.12 µg/mL (≈ 6.27 µM)	1.56 µg/mL (≈ 3.14 µM)	1.56 µg/mL (≈ 3.14 µM)	0.78 µg/mL (≈ 1.57 µM)	inactive	inactive	Non-Toxic	Non-Toxic	> 80	12.5 (≈ 25.1 µM)	12.5 (≈ 25.1 µM)
O=C(O)c1ccc(-n2cc(/C=N/Nc3cccc(F)c3)c(-c3ccc(F)cc3F)n2)cc1	25 µg/mL (≈ 57.3 µM)	25 µg/mL (≈ 57.3 µM)	12.5 µg/mL (≈ 28.6 µM)	6.25 µg/mL (≈ 14.3 µM)	inactive	inactive	Non-Toxic	Non-Toxic	> 80	–	–
